In ChEMBL document CHEMBL1140117, “Structure-activity relationship studies for the peptide portion of the bladder epithelial cell antiproliferative factor from interstitial cystitis patients” (2008):
The source made the active and inactive calls. Starred links: 1 amine or outer side, 2 acyl side, 3 side chain; linkers in the order of their positions; H or OH if unused. Positions of bridges follow the written chain, without caps; N, C: chain ends. Non-standard residues stand in square brackets, D forms with d. Residues, ends and D or L forms follow the SMILES beside them. *: point of attachment. X3 = CC(=O)N[C@H]1[C@@H](O[C@H](C)[C@H](NO[*:2])C(=O)[*:1])O[C@H](CO)[C@H](O)[C@@H]1O[C@@H]1O[C@H](CO)[C@H](O)[C@H](O)[C@H]1O; X1 = CC(=O)N[C@@H]1[C@@H](O[C@@H]2O[C@H](CO)[C@H](O)[C@H](O)[C@H]2O)[C@@H](O)[C@@H](CO)O[C@@H]1*; X2 = CC1(C)OC[C@@H](C(=O)[*:2])N1[*:1]; NMeA = CN[C@@H](C)C(=O)O

Columns and labels:
[1] = Antiproliferative activity against human bladder epithelial cells assessed as inhibition of [3H]thymidine incorporation after 48 hrs relative to as-APF; assay type: functional, Epithelial cell; parameters: scale not given: the % may be the effect or the level left
How it was run: (§1)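 Primary normal human bladder epithelial cells, explanted from cystoscopy biopsies, plated at 1.5 × 10⁴ cells/well in MEM with 10% heat-inactivated FBS. Congeners dissolved in acetonitrile/water (1:1), added in serum-free MEM in 10-fold dilutions up to the 25 µM assay cutoff. Incubated 48 h at 37 °C, 5% CO₂. ³H-thymidine uptake counted on filters. Activity expressed relative to the standard control run on each plate. Triplicates, at least two runs, ANOVA.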

Epithelial cell = assay: Antiproliferative activity against human bladder epithelial cells assessed as inhibition of [3H]thymidine incorporation at <25 uM after 48 hrs relative to as-APF; assay type: functional, cell-based; how it was run: as §1

SMILES | Activity [1] | Activity (Epithelial cell)
CC(=O)N[C@H]1[C@@H](OC[C@H](N)C(=O)N[C@@H](CC(C)C)C(=O)N2CCC[C@H]2C(=O)N[C@@H](C)C(=O)N[C@@H](C)C(=O)N[C@H](C(=O)N[C@H](C(=O)N[C@H](C(=O)N[C@@H](C)C(=O)O)C(C)C)C(C)C)C(C)C)O[C@H](CO)[C@H](O)[C@@H]1O[C@@H]1O[C@H](CO)[C@H](O)[C@H](O)[C@H]1O (H-S(X1)LPAAVVVA-OH) | 1% | –
CC(=O)N[C@H]1[C@@H](OC[C@H](N)C(=O)N[C@H](C(=O)N2CCC[C@H]2C(=O)N[C@@H](C)C(=O)N[C@@H](C)C(=O)N[C@H](C(=O)N[C@H](C(=O)N[C@H](C(=O)N[C@@H](C)C(=O)O)C(C)C)C(C)C)C(C)C)C(C)C)O[C@H](CO)[C@H](O)[C@@H]1O[C@@H]1O[C@H](CO)[C@H](O)[C@H](O)[C@H]1O (H-S(X1)VPAAVVVA-OH) | 0.01% | –
CC(=O)N[C@H]1[C@@H](O[C@H](C)[C@H](N)C(=O)N[C@H](C(=O)N[C@@H](C)C(=O)N[C@@H](C)C(=O)N[C@@H](C)C(=O)N[C@H](C(=O)N[C@H](C(=O)N[C@H](C(=O)N[C@@H](C)C(=O)O)C(C)C)C(C)C)C(C)C)C(C)C)O[C@H](CO)[C@H](O)[C@@H]1O[C@@H]1O[C@H](CO)[C@H](O)[C@H](O)[C@H]1O (H-T(X1)VAAAVVVA-OH) | 0.3% | –
CC(=O)N[C@H]1[C@@H](O[C@H](C)[C@H](N)C(=O)N[C@H](C(=O)N2CCC[C@H]2C(=O)N[C@@H](C)C(=O)N[C@@H](C)C(=O)N[C@@H](C)C(=O)N[C@@H](C)C(=O)N[C@@H](C)C(=O)N[C@@H](C)C(=O)O)C(C)C)O[C@H](CO)[C@H](O)[C@@H]1O[C@@H]1O[C@H](CO)[C@H](O)[C@H](O)[C@H]1O (H-T(X1)VPAAAAAA-OH) | 1% | –
CC(=O)N[C@H]1[C@@H](O[C@H](C)[C@H](N)C(=O)N[C@H](C(=O)N2CCC[C@H]2C(=O)N[C@@H](C)C(=O)N[C@@H](C)C(=O)N[C@H](C(=O)N[C@H](C(=O)N[C@H](C(=O)O)C(C)C)C(C)C)C(C)C)C(C)C)O[C@H](CO)[C@H](O)[C@@H]1O[C@@H]1O[C@H](CO)[C@H](O)[C@H](O)[C@H]1O (H-T(X1)VPAAVVV-OH) | 100% | –
CC(=O)N[C@H]1[C@@H](O[C@H](C)[C@H](N)C(=O)N[C@H](C(=O)N2CCC[C@H]2C(=O)N[C@@H](C)C(=O)N[C@@H](C)C(=O)N[C@H](C(=O)N[C@H](C(=O)N[C@H](C(=O)N[C@@H](C)C(=O)N[C@@H](CS)C(=O)O)C(C)C)C(C)C)C(C)C)C(C)C)O[C@H](CO)[C@H](O)[C@@H]1O[C@@H]1O[C@H](CO)[C@H](O)[C@H](O)[C@H]1O (H-T(X1)VPAAVVVAC-OH) | 1% | –
CC(=O)N[C@H]1[C@@H](O[C@H](C)[C@H](N)C(=O)N[C@H](C(=O)N2CCC[C@H]2C(=O)N[C@@H](C)C(=O)N[C@@H](C)C(=O)N[C@H](C(=O)N[C@H](C(=O)N[C@H](C(=O)N[C@@H](CC(C)C)C(=O)O)C(C)C)C(C)C)C(C)C)C(C)C)O[C@H](CO)[C@H](O)[C@@H]1O[C@@H]1O[C@H](CO)[C@H](O)[C@H](O)[C@H]1O (H-T(X1)VPAAVVVL-OH) | 0.01% | –
CC(=O)N[C@H]1[C@@H](O[C@H](C)[C@H](N)C(=O)N[C@H](C(=O)N2CCC[C@H]2C(=O)N[C@@H](C)C(=O)NCC(=O)N[C@H](C(=O)N[C@H](C(=O)N[C@H](C(=O)NCC(=O)O)C(C)C)C(C)C)C(C)C)C(C)C)O[C@H](CO)[C@H](O)[C@@H]1O[C@@H]1O[C@H](CO)[C@H](O)[C@H](O)[C@H]1O (H-T(X1)VPAGVVVG-OH) | – | inactive
CC(=O)N[C@H]1[C@@H](O[C@H](C)[C@H](N)C(=O)N[C@H](C(=O)N2CCC[C@H]2C(=O)N[C@@H](C)C(=O)N[C@@H](CO)C(=O)N[C@H](C(=O)N[C@H](C(=O)N[C@H](C(=O)N[C@@H](CO)C(=O)O)C(C)C)C(C)C)C(C)C)C(C)C)O[C@H](CO)[C@H](O)[C@@H]1O[C@@H]1O[C@H](CO)[C@H](O)[C@H](O)[C@H]1O (H-T(X1)VPASVVVS-OH) | 0.2% | –
CC(=O)N[C@H]1[C@@H](O[C@H](C)[C@H](N)C(=O)N[C@H](C(=O)N(C)[C@@H](C)C(=O)N[C@@H](C)C(=O)N[C@@H](C)C(=O)N[C@H](C(=O)N[C@H](C(=O)N[C@H](C(=O)N[C@@H](C)C(=O)O)C(C)C)C(C)C)C(C)C)C(C)C)O[C@H](CO)[C@H](O)[C@@H]1O[C@@H]1O[C@H](CO)[C@H](O)[C@H](O)[C@H]1O (H-T(X1)V[NMeA]AAVVVA-OH) | 0.05% | –
CC(=O)N[C@H]1[C@@H](O[C@H](C)[C@H](N)C(=O)N[C@H](C(=O)N2[C@H](C(=O)N[C@@H](C)C(=O)N[C@@H](C)C(=O)N[C@H](C(=O)N[C@H](C(=O)N[C@H](C(=O)N[C@@H](C)C(=O)O)C(C)C)C(C)C)C(C)C)COC2(C)C)C(C)C)O[C@H](CO)[C@H](O)[C@@H]1O[C@@H]1O[C@H](CO)[C@H](O)[C@H](O)[C@H]1O (H-T(X1)V[X2]AAVVVA-OH) | – | inactive
CC(=O)N[C@H]1[C@@H](O[C@H](C)[C@H](N)C(=O)N[C@@H](Cc2ccc(O)cc2)C(=O)N2CCC[C@H]2C(=O)N[C@@H](C)C(=O)N[C@@H](C)C(=O)N[C@H](C(=O)N[C@H](C(=O)N[C@H](C(=O)N[C@@H](C)C(=O)O)C(C)C)C(C)C)C(C)C)O[C@H](CO)[C@H](O)[C@@H]1O[C@@H]1O[C@H](CO)[C@H](O)[C@H](O)[C@H]1O (H-T(X1)YPAAVVVA-OH) | – | inactive
CC(=O)N[C@H]1[C@@H](O[C@H](C)[C@H](NC(=O)[C@@H](N)Cc2ccc(O)cc2)C(=O)N[C@H](C(=O)N2CCC[C@H]2C(=O)N[C@@H](C)C(=O)N[C@@H](C)C(=O)N[C@H](C(=O)N[C@H](C(=O)N[C@H](C(=O)N[C@@H](C)C(=O)O)C(C)C)C(C)C)C(C)C)C(C)C)O[C@H](CO)[C@H](O)[C@@H]1O[C@@H]1O[C@H](CO)[C@H](O)[C@H](O)[C@H]1O (H-YT(X1)VPAAVVVA-OH) | 1% | –
CC(=O)N[C@H]1[C@@H](O[C@H](C)[C@@H]2NOC(=O)[C@H](C)NC(=O)[C@H](C(C)C)NC(=O)[C@H](C(C)C)NC(=O)[C@H](C(C)C)NC(=O)[C@H](C)NC(=O)[C@H](C)NC(=O)[C@@H]3CCCN3C(=O)[C@H](C(C)C)NC2=O)O[C@H](CO)[C@H](O)[C@@H]1O[C@@H]1O[C@H](CO)[C@H](O)[C@H](O)[C@H]1O (VPAAVVVA; linker N-C via X3) | – | inactive
